Active and inactive are the calls of the source. The calls are words filed in the database; no cut-off is given here.
How the values were obtained:
SH-SY5Y [1] = experiment: Cytotoxicity against human SH-SY5Y cells assessed as reduction in cell viability at 100 uM after 72 hrs by MTT assay; assay type: functional
Outline: (§1)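 SH-SY5Y neuroblastoma cells exposed directly to compound at 5–500 µM; viability determined 72 h later by MTT (0.5 mg/mL final, 1 h at 37 °C, SDS/DMF solubilization overnight, 570 nm), relative to cells in fresh medium only.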

Rattus norvegicus [2] = experiment: Toxicity in Wistar albino rat assessed as ulcerogenic activity at 300 mg/kg, po qd for 3 days; assay type: organism-based; design: dose 300 mg/kg, route oral; settings: in vivo, 72 h
Outline: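 Rats in groups of five, fasted 12 h with water ad libitum; oral dosing in two equal portions at 0 and 12 h for three days, 300 mg/kg per day; control given 1% gum acacia. Killed 6 h after last dose; stomach opened along greater curvature, saline-washed, inspected under 3× lens for hyperemia, hemorrhage, erosion or ulcer.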

SH-SY5Y [3] = experiment: Neuroprotective activity against H2O2-induced oxidative stress in human SH-SY5Y cells; assay type: functional, cell-based
Outline: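 SH-SY5Y cells seeded at 2 × 10^5/mL in DMEM-F12 with 5% FBS; after 24 h medium replaced by supernatant of THP-1 cells stimulated 24 h with LPS + IFN-γ, or by medium containing 250 µM H2O2, with compound added at transfer. Cell death measured by LDH assay 72 h later; five independent experiments; randomized block ANOVA.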

THP-1 [4] = experiment: Antiinflammatory activity in human THP1 cells assessed as reduction in LPS and IFN-gamma-induced MCP1 level at 500 uM after 24 hrs; assay type: functional, cell-based
Outline: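 THP-1 cells in DMEM-F12 with 5% FBS, 24-well plates, pretreated 15 min with compound or DMSO vehicle, then stimulated with LPS 0.5 µg/mL plus IFN-γ 150 U/mL for 24 h. Death read as supernatant LDH (iodonitrotetrazolium formazan, 490 nm, fraction of Triton X-100 lysate); survival by MTT; MCP-1 by ELISA. Concentration effects by randomized block ANOVA; 8–11 independent experiments.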

THP-1 [5] = experiment: Neuroprotective activity against LPS and IFN-gamma-stimulated neurotoxin production in human THP1 cells assessed as inhibition of THP1 cell secretion-induced toxicity to human sSH-SY5Y cells after 72 hrs by LDH release assay; assay type: functional, cell-based
Outline: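 THP-1 cells pretreated 15 min with compound, then stimulated with LPS (0.5 µg/mL) plus IFN-γ (150 U/mL) for 24 h. Cell-free supernatant transferred to SH-SY5Y cells plated 24 h earlier (2 × 10^5 cells/mL). After 72 h, SH-SY5Y viability read by MTT (0.5 mg/mL, 1 h, 37 °C, OD570) or by LDH release (OD490, relative to Triton X-100 lysis). IC50 estimated.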

SH-SY5Y [6] = experiment: Cytotoxicity against human SH-SY5Y cells assessed as reduction in cell viability at 500 uM after 72 hrs by MTT assay; assay type: functional; outline: as §1
SH-SY5Y (Homo sapiens) = experiment: Neuroprotective activity against LPS and IFN-gamma-induced human THP1 cell supernatant-induced death of human SH-SY5Y cells after 72 hrs by MTT assay; settings: THP-1
[7] = target: T1, Prostaglandin G/H synthase 1 (Ovis aries) (UniProt P05979); experiment: Inhibition of ovine COX1 at 100 uM
T1 sequence (whole entry): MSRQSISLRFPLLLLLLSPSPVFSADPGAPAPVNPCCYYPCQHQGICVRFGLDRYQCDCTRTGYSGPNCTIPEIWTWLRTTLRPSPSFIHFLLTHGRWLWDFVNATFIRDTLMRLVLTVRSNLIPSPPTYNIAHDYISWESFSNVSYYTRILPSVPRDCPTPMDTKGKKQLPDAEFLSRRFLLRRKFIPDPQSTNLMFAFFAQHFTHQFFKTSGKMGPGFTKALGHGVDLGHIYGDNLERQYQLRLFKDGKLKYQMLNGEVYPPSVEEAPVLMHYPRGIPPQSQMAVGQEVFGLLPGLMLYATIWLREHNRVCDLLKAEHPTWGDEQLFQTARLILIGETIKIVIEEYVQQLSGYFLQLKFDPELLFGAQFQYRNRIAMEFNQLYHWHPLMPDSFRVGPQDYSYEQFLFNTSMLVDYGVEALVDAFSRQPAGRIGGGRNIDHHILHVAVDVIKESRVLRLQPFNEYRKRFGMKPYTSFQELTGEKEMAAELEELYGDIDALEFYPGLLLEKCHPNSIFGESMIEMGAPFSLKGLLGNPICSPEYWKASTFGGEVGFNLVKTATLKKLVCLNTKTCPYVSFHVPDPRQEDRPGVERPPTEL
Outline: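 Screening kit with ovine COX-1 and human recombinant COX-2, run per manufacturer's protocol; percent inhibition of prostaglandin production measured for each isoform.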

THP-1 [8] = experiment: Antiinflammatory activity in human THP1 cells assessed as reduction in LPS and IFN-gamma-induced level at 500 uM after 24 hrs
Rattus norvegicus [9] = experiment: Antiinflammatory activity in Wistar albino rat assessed as inhibition of formalin-induced paw edema at 20 mg/kg, po administered 1 hr prior to formalin challenge measured after 2 hrs relative to control; assay type: functional
Outline: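 Male Wistar rats, 180–200 g, groups of five; single oral dose 1 h before 2% formalin (0.1 mL) into subplantar left hind paw under light ether anaesthesia. Paw volume read by water plethysmometer at baseline and 1, 2, 3, 4 h; % inhibition = control (Vt−Vo) minus treated (Vt−Vo), over control, ×100. Means ± SEM; ANOVA with Student–Newman–Keuls.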

THP-1 [10] = experiment: Neuroprotective activity against LPS and IFN-gamma-stimulated neurotoxin production in human THP1 cells assessed as increase in THP1 cell secretion-induced LDH release to human SY-SH5Y cells at 10 to 100 uM after 72 hrs; assay type: functional, cell-based
Outline: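 THP-1 cells treated with 10–100 µM compound 15 min before LPS/IFN-γ stimulation for 24 h. Supernatants transferred to SH-SY5Y cells. After 72 h, LDH released into the neuronal medium measured colorimetrically and expressed as a fraction of Triton X-100-lysed wells.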

THP-1 [11] = experiment: Neuroprotective activity against LPS and IFN-gamma-stimulated neurotoxin production in human THP1 cell assessed as inhibition of THP1 cell secretion-induced toxicity to human SY-SH5Y cells after 48 hrs of LPS nd IFN-gamma challenge measured after 72 hrs by MTT assay; assay type: functional, cell-based
Outline: (§2)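 THP-1 cells given compound 15 min before LPS (0.5 µg/mL) plus IFN-γ (150 U/mL), then incubated 48 h. Cell-free supernatant moved onto SH-SY5Y cells plated 24 h earlier. Neuronal survival after 72 h by MTT assay or LDH release. 11 independent experiments; IC50 estimated.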

THP-1 [12] = experiment: Neuroprotective activity against LPS and IFN-gamma-stimulated neurotoxin production in human THP1 cell assessed as inhibition of THP1 cell secretion-induced toxicity to human SY-SH5Y cells after 48 hrs of LPS nd IFN-gamma challenge measured after 72 hrs by LDH release assay; assay type: functional, cell-based; outline: as §2

Compound	Activity (SH-SY5Y [1])	Activity (Rattus norvegicus [2])	Activity (SH-SY5Y [3])	Activity (THP-1 [4])	Activity (THP-1 [5])	Activity (SH-SY5Y [6])	Activity (SH-SY5Y (Homo sapiens))	inhibition [7]	Activity (THP-1 [8])	inhibition in vivo at 20 mg/kg (Rattus norvegicus [9])	Activity (THP-1 [10])	IC50 (THP-1 [11])	IC50 (THP-1 [12])
N#Cc1cnn(-c2ccccc2)c1NC(=O)C(=O)Nc1c(C#N)cnn1-c1ccccc1	23%	0%	inactive	Active	Active	86%	Active	11.2%	Active	41%	Active	–	–
CC(NC(=O)C(=O)Nc1c(C#N)cnn1-c1ccccc1)c1ccccc1 (stereo unspecified)	–	10%	–	–	–	–	–	24.5%	–	27%	–	14 µM	40 µM
